Measured values: ChEMBL document CHEMBL1144766, “Discovery of quinolinediones exhibiting a heat shock response and angiogenesis inhibition” (J Med Chem, 2008)
Activity calls are given as the source filed them. The calls are words filed in the database; no cut-off is given here.

Assays:
[1] = biological target: Heat shock protein HSP 90-beta (Homo sapiens) (UniProt P08238); assay: Binding affinity to N-terminal ATP binding site of Hsp90 at 100 uM after 30 mins
In short: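 Compounds were made up in DMSO at 35 mM (stock) just before use and added to whole cell lysates at 100 µM final. Lysates were held on ice for 30 min, then incubated with geldanamycin-derivatized agarose beads at 4 °C with rocking for 60 min. Beads were washed, and eluted proteins were run on gels and blotted for Hsp90. Loss of the Hsp90 band indicated competition.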

[2] = (§1) Cytotoxicity against human NCI60 cells; type: functional; conditions: for TGI: read-out: Log TGI (converted)
NCI60 = assay: as §1; type: functional
HUVEC [3] = assay: Growth inhibition of HUVEC after 48 hrs by sulforhodamine B assay; type: cell-based; conditions: human
In short: (§2)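 Sulforhodamine B assay. Cells were seeded and incubated 24 h, then exposed to serial compound dilutions for 48 h. Plates were fixed with trichloroacetic acid, stained with SRB and read for optical density. GI50 was calculated from the OD data as the concentration giving 50% reduction in net protein increase. HUVEC were grown in EGM-2.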

NCI-H460 = assay: Growth inhibition of human NCI-H460 cells after 48 hrs by sulforhodamine B assay; type: functional; in short: as §2
HUVEC [4] = assay: Antiangiogenic activity in HUVEC assessed as number of junctions at 0.001 ug/ml after 24 hrs relative to control; type: functional, cell-based; conditions: Homo sapiens
In short: (§3)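 HUVEC grown in EGM-2. Matrigel was gelled in wells (15 min room temperature, then 30 min at 37 °C) and seeded with HUVEC at 2 × 10⁵ cells/mL. Compound was added in culture medium. After 24 h, cords and junctions were imaged by inverted microscope and digital camera. Cord length and junction number were measured relative to untreated controls.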

MCF7 = assay: Growth inhibition of human MCF7 cells after 48 hrs by sulforhodamine B assay; type: functional; in short: as §2
HUVEC [5] = assay: Effect on HUVEC growth at 0.01 ug/ml relative to control; type: functional, Homo sapiens
HUVEC [6] = assay: Antiangiogenic activity in HUVEC assessed as number of junctions at 0.01 ug/ml after 24 hrs relative to control; type: functional, Homo sapiens; in short: as §3
HUVEC [7] = assay: Antiangiogenic activity in HUVEC assessed as number of junctions at 0.1 ug/ml after 24 hrs relative to control; type: functional, Homo sapiens; in short: as §3
HUVEC [8] = assay: Effect on HUVEC growth at 10 ug/ml relative to control; type: functional, Homo sapiens
HUVEC [9] = assay: Antiangiogenic activity in HUVEC assessed as number of junctions at 1.0 ug/ml after 24 hrs relative to control; type: functional, Homo sapiens; in short: as §3
HUVEC [10] = assay: Antiangiogenic activity in HUVEC assessed as cord length at 0.01 ug/ml after 24 hrs relative to control; type: functional, cell-based; conditions: Homo sapiens; in short: as §3
HUVEC [11] = assay: Antiangiogenic activity in HUVEC assessed as cord length at 1.0 ug/ml after 24 hrs relative to control; type: functional, cell-based; conditions: Homo sapiens; in short: as §3
HUVEC [12] = assay: Effect on HUVEC growth at 0.1 ug/ml relative to control; type: functional, Homo sapiens
HUVEC [13] = assay: Antiangiogenic activity in HUVEC assessed as cord length at 10 ug/ml after 24 hrs relative to control; type: functional, Homo sapiens; in short: as §3
HUVEC [14] = assay: Antiangiogenic activity in HUVEC assessed as cord length at 0.001 ug/ml after 24 hrs relative to control; type: functional, cell-based; conditions: Homo sapiens; in short: as §3
HUVEC [15] = assay: Effect on HUVEC growth at 0.001 ug/ml relative to control; type: functional, Homo sapiens
HUVEC [16] = assay: Antiangiogenic activity in HUVEC assessed as cord length at 0.1 ug/ml after 24 hrs relative to control; type: functional, cell-based; conditions: Homo sapiens; in short: as §3
HUVEC [17] = assay: Effect on HUVEC growth at 1.0 ug/ml relative to control; type: functional, Homo sapiens

Chain of Heat shock protein HSP 90-beta (Homo sapiens) (P08238 whole entry): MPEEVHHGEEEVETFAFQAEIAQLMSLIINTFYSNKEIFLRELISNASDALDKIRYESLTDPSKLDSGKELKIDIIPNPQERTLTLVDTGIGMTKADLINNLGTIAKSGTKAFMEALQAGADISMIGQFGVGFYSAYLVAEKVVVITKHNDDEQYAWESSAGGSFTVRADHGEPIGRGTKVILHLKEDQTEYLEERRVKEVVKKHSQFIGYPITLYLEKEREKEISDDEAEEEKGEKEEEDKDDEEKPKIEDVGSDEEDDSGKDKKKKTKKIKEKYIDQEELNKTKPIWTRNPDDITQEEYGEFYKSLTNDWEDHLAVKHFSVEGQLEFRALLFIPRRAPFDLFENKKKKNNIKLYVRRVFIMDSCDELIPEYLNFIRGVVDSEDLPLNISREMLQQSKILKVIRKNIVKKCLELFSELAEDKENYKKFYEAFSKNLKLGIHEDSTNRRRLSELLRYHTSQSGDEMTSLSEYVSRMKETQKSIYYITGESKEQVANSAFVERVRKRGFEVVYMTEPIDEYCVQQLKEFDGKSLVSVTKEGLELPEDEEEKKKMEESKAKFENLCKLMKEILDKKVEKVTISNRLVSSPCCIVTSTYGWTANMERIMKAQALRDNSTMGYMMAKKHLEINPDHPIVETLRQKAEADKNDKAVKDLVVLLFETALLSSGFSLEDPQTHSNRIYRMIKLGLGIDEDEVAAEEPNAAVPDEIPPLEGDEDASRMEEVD

Row | SMILES | Activity [1] | GI50 [2] [nM] | LC50 [2] [µM] | TGI [2] [µM] | further results
1 | COCCCNC1=CC(=O)c2ccc(-c3ccccc3)nc2C1=O | inactive | 5500 | 70.8 | 28.8 | –
2 | COCCCNC1=CC(=O)c2nc(-c3ccccc3)ccc2C1=O | inactive | 3550 | 66.1 | 19.1 | –
3 | COc1cc(CNC2=CC(=O)c3ccc(-c4ccccc4)nc3C2=O)cc(OC)c1OC | inactive | 57500 | – | – | Activity (NCI60): inactive
4 | Cc1ccc2c(n1)C(=O)C=C(N1CC1)C2=O | inactive | 513 | 7.94 | 2.04 | –
5 | COc1cc(-c2ccc3c(n2)C(=O)C(NCc2ccccc2)=CC3=O)cc(OC)c1OC | inactive | 2690 | – | 63.1 | Activity (HUVEC [3]): 1.9 µg/mL; Activity (NCI-H460): 0.43 µg/mL; Activity (HUVEC [4]): inactive; Activity (MCF7): 0.35 µg/mL; Activity (HUVEC [5]): 118%; Activity (HUVEC [6]): 50%; Activity (HUVEC [7]): 50%; Activity (HUVEC [8]): 14%; Activity (HUVEC [9]): 50%; Activity (HUVEC [10]): inactive; Activity (NCI60): inactive; Activity (HUVEC [11]): inactive; Activity (HUVEC [12]): 91%; Activity (HUVEC [13]): 75%; Activity (HUVEC [14]): inactive; Activity (HUVEC [15]): 102%; Activity (HUVEC [16]): inactive; Activity (HUVEC [17]): 64%
6 | COc1cc(-c2ccc3c(n2)C(=O)C=C(NCc2ccccc2)C3=O)cc(OC)c1OC | inactive | – | – | – | Activity (HUVEC [3]): 1.9 µg/mL; Activity (NCI-H460): 0.65 µg/mL; Activity (HUVEC [4]): inactive; Activity (MCF7): 0.52 µg/mL; Activity (HUVEC [5]): 92%; Activity (HUVEC [6]; Homo sapiens): inactive; Activity (HUVEC [7]; Homo sapiens): inactive; Activity (HUVEC [8]): 13%; Activity (HUVEC [9]; Homo sapiens): inactive; Activity (HUVEC [10]): inactive; Activity (NCI60): inactive; Activity (HUVEC [11]): inactive; Activity (HUVEC [12]): 64%; Activity (HUVEC [13]): 75%; Activity (HUVEC [14]): inactive; Activity (HUVEC [15]): 104%; Activity (HUVEC [16]): inactive; Activity (HUVEC [17]): 64%
7 | COc1cc2c(nc1C)C(=O)C(N1CC1)=CC2=O | inactive | 275 | 4.37 | 0.832 | –
8 | O=C1C=C(NCc2ccccc2)C(=O)c2nc(-c3ccccc3)ccc21 | inactive | 33100 | – | – | Activity (NCI60): inactive
9 | COc1cc(CNC2=CC(=O)c3nc(-c4ccccc4)ccc3C2=O)cc(OC)c1OC | inactive | 2340 | 66.1 | 15.5 | –
10 | COc1cc2c(nc1-c1ccccc1)C(=O)C(N1CC1)=CC2=O | inactive | 525 | 4.9 | 1.66 | –
11 | C=CCNC1=CC(=O)c2nc(-c3ccccc3)ccc2C1=O | inactive | 1910 | 43.7 | 14.1 | –
12 | O=C1C(NCc2ccccc2)=CC(=O)c2nc(-c3ccccc3)ccc21 | inactive | 1700 | 66.1 | 15.5 | –
13 | O=C1C=C(N2CC2)C(=O)c2nc(-c3ccccc3)ccc21 | inactive | 85.1 | 17.8 | 3.31 | –
14 | COc1cc(-c2ccc3c(n2)C(=O)C=C(N2CC2)C3=O)cc(OC)c1OC | inactive | 589 | 5.5 | 1.78 | –
15 | O=C1C(N2CC2)=CC(=O)c2nc(-c3ccccc3)ccc21 | inactive | 27.5 | 2.04 | 0.324 | –
16 | O=C1C(N2CCCC2)=CC(=O)c2nc(-c3ccccc3)ccc21 | inactive | 44700 | – | – | Activity (NCI60): inactive
17 | COC1=CC(=O)c2nc(-c3cc(OC)c(OC)c(OC)c3)ccc2C1=O | inactive | – | – | – | Activity (HUVEC [3]): 0.28 µg/mL; Activity (NCI-H460): 1.9 µg/mL; Activity (HUVEC [4]): inactive; Activity (MCF7): 0.24 µg/mL; Activity (HUVEC [5]): 117%; Activity (HUVEC [6]; Homo sapiens): inactive; Activity (HUVEC [7]): 50%; Activity (HUVEC [8]): 23%; Activity (HUVEC [9]): 50%; Activity (HUVEC [10]): inactive; Activity (HUVEC [11]): inactive; Activity (HUVEC [12]): 90%; Activity (HUVEC [14]): inactive; Activity (HUVEC [15]): 106%; Activity (HUVEC [16]): inactive; Activity (HUVEC [17]): 2%
18 | Cc1cc2c(nc1-c1ccccc1)C(=O)C=C(N1CC1)C2=O | inactive | – | – | – | –
19 | O=C1C(N2CC2)=CC(=O)c2nc(-c3ccc(-c4ccccc4)cc3)ccc21 | inactive | 7940 | 64.6 | 26.9 | –
